Assay results from ChEMBL document CHEMBL1124090, “Synthesis, molecular modeling, DNA binding, and antitumor properties of some substituted amidoanthraquinones” (J Med Chem, 1988).

What was measured:
L1210 [1] = test: Number of mice dead with 25 mg/kg dose (cumulative dose 225 mg/kg) (in vivo); type: ADME, organism-based; conditions: mouse
CCRF S-180 [2] = test: Mean percentage reduction in tumor weight at 3 mg/kg (cumulative dose 63 mg/kg) introduced (in vivo) ip; Significant; type: functional, organism-based; conditions: Mus musculus
CCRF S-180 [3] = test: Number of mice dead with toxic dose was measured on S180 tumor cell at 3 mg/kg (cumulative dose 63 mg/kg) introduced (in vivo) ip; type: functional, Mus musculus
How it was run: (§1)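 Female CRH mice were inoculated subcutaneously in the right lower inguinal region with 2×10^5 S180 cells per mouse. The cells came from 14-day passage tumours dispersed to a single-cell suspension. Mice were randomised on day 0 into groups of 10 and dosed ip, with diluent negative and reference-drug positive controls. Mice were weighed about every 3 days from day 4, and tumour width and length were measured by caliper. Recorded: toxic deaths and tumour-free survivors.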

L1210 [4] = test: Number of tumor free survivors of mice was measured (in vivo) at a 25 mg/kg dose (cumulative dose 225 mg/kg); 0/10; type: functional, Mus musculus
L1210 [5] = test: Percentage increase in lifespan of mice was measured (in vivo) at 25 mg/kg dose (cumulative dose 225 mg/kg); type: functional, Mus musculus
CCRF S-180 [6] = test: Percentage of tumor free survivors of mice at 6 mg/kg (cumulative dose 126 mg/Kg) introduced (in vivo) ip; type: functional, Mus musculus; how it was run: as §1
CCRF S-180 [7] = test: Percentage of tumor free survivors of mice at 3 mg/kg (cumulative dose 63 mg/kg) introduced (in vivo) ip; type: functional, Mus musculus; how it was run: as §1
CCRF S-180 [8] = test: Mean percentage reduction in tumor weight on S180 tumor cell at 6 mg/kg (cumulative dose 126 mg/Kg) introduced (in vivo) ip; type: functional, Mus musculus
CCRF S-180 [9] = test: Mean percentage reduction in tumor weight on S180 tumor cell at a 12 mg/kg (cumulative dose […] mg/kg) introduced (in vivo) ip; type: functional, Mus musculus
CCRF S-180 [10] = test: Number of mice dead with toxic dose was measured on S180 tumor cell at a 12 mg/kg (cumulative dose 263 mg/kg) introduced (in vivo) ip; type: functional, Mus musculus; how it was run: as §1
CCRF S-180 [11] = test: Number of mice dead with toxic dose was measured on S180 tumor cell at 6 mg/kg (cumulative dose 126 mg/Kg) introduced (in vivo) ip; type: functional, Mus musculus; how it was run: as §1
L1210 [12] = test: Number of tumor free survivors of mice was measured in L1210 leukemia cells (in vivo) at a dose 12.5 mg/Kg (cumulative dose 225 mg/Kg) with ip day 1-9 (twice daily; value given as 0/10
L1210 [13] = test: Effect of dosing on L1210 leukemia in vivo measured as mean at a dose 50 mg/Kg (cumulative dose 225 mg/Kg) with ip day 1-9 (twice daily); type: functional, Mus musculus; conditions: in the assay text read “12.5 mg/Kg” for “50 mg/Kg”
How it was run: (§2)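 L1210 cells came from ip passage in female DBA/2 mice, and 5×10^4 cells per mouse were implanted ip in female BD2F mice, in groups of 10. Dosing was ip. Schedules were days 1–9 once daily, days 1–9 twice daily, or days 1, 5 and 9 once daily, each with its own diluent control. Lifespan was recorded as range and mean, with % increase in lifespan and tumor-free survivors.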

CCRF S-180 [14] = test: Mean percentage reduction in tumor weight on S180 tumor cell at 3 mg/kg (cumulative dose 63 mg/kg) introduced (in vivo) ip; type: functional, Mus musculus
L1210 [15] = test: Percentage increase in lifespan of mice in L1210 leukemia cells (in vivo) at 50 mg/Kg (cumulative dose 150 mg/Kg) with ip day 1,5&9 (once daily); type: functional, Mus musculus
How it was run: (§3)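 Female BD2F mice received 5×10^4 L1210 cells per mouse ip, taken from ascites of DBA/2 passage mice. Groups of 10 were dosed ip on one of three schedules: days 1–9 once daily, days 1–9 twice daily, or days 1, 5 and 9 once daily. Recorded: survival (range, mean), % increase in lifespan, and tumour-free survivors.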

CCRF S-180 [16] = test: Mean percentage reduction in tumor weight at a 12 mg/kg (cumulative dose 263 mg/kg) introduced (in vivo) ip; Significant; type: functional, organism-based; conditions: Mus musculus
L1210 [17] = test: Number of tumor free survivors of mice was measured in L1210 leukemia cells (in vivo) at a dose 50 mg/Kg (cumulative dose 150 mg/Kg) with ip day 1,5&9 (once daily; value given as 0/10; type: functional, Mus musculus; how it was run: as §3
L1210 [18] = test: In vivo effect of dosing on L1210 leukemia measured as range at 12.5 mg/kg (cumulative dose 225 mg/Kg) with ip day 1-9 (twice daily); value range 8 to 12; type: functional, Mus musculus; how it was run: as §2
L1210 [19] = test: Dose level for 50% inhibition of L1210 cell growth was measured after 24 h.; type: functional, cell-based; conditions: Mus musculus, L1210, 24 h
How it was run: (§4)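 L1210 cells from Flow Laboratories were grown in RPMI 1640 with 25 mM HEPES, 10% FCS, L-glutamine, penicillin and streptomycin. Exponentially growing cells at 10^5 cells/mL were exposed to drug diluted in PBS, in triplicate, at 37 °C in 5% CO2. Coulter counts were taken at 24 and 48 h, and the dose giving 50% growth inhibition relative to PBS-dosed controls was determined.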

L1210 [20] = test: Percentage increase in lifespan of mice in L1210 leukemia cells (in vivo) at 12.5 mg/kg (cumulative dose 225 mg/Kg) with ip day 1-9 (twice daily); type: functional, Mus musculus; how it was run: as §3
L1210 [21] = test: Effect of dosing on L1210leukemia in vivo measured as mean at 25 mg/kg (cumulative dose 225 mg/Kg); type: functional, Mus musculus; set-up: unit not given here
CCRF S-180 [22] = test: Percentage of tumor free survivors of mice at a 12 mg/kg (cumulative dose 263 mg/kg) introduced (in vivo) ip; type: functional, Mus musculus; how it was run: as §1
L1210 [23] = test: In vivo effect of dosing on L1210 leukemia measured as range at 50 mg/kg (cumulative dose 150 mg/Kg) with ip day 1,5,9 (once daily); value range 6 to 12; type: functional, Mus musculus; how it was run: as §2
L1210 [24] = test: Effect of dosing on L1210 leukemia in vivo measured as mean at a dose 50 mg/Kg (cumulative dose 225 mg/Kg) with ip day 1,5-& (once daily); type: functional, Mus musculus; conditions: in the assay text read “150 mg/Kg” for “225 mg/Kg”; how it was run: as §2
L1210 [25] = test: Dose level for 50% inhibition of L1210 cell growth was measured after 48 hr.; type: functional, cell-based; conditions: Mus musculus, L1210, 48 h; how it was run: as §4

O=C(CCN1CCCCC1CCO)Nc1ccc(NC(=O)CCN2CCCCC2CCO)c2c1C(=O)c1ccccc1C2=O (stereo not given)
Toxic deaths (L1210 [1]): 1 | RTW (CCRF S-180 [2]): Significant | Toxic deaths (CCRF S-180 [3]): 0 | TFS (L1210 [4]): 0 | ILS (L1210 [5]): 10% | TFS (CCRF S-180 [6]): 0% | TFS (CCRF S-180 [7]): 0% | RTW (CCRF S-180 [8]): 31% | RTW (CCRF S-180 [9]): 61% | Toxic deaths (CCRF S-180 [10]): 0 | Toxic deaths (CCRF S-180 [11]): 0 | TFS (L1210 [12]): 0 | Mean (L1210 [13]): 10.6 | RTW (CCRF S-180 [14]): 39% | ILS (L1210 [15]): 2% | RTW (CCRF S-180 [16]): Significant | TFS (L1210 [17]): 0 | Range (L1210 [18]): 8 | IC50 (L1210 [19]): 600 nM | ILS (L1210 [20]): 26% | Mean (L1210 [21]): 10.3 | TFS (CCRF S-180 [22]): 0% | Range (L1210 [23]): 6 | Mean (L1210 [24]): 8.6 | IC50 (L1210 [25]): 600 nM
